Measurements of several laboratories.
Target: Activin receptor type-1-like (ACVRL1, Homo sapiens, UniProt P37023)

assay	setting	endpoint	value	SMILES
binding, competition with immobilised ligand	1 µM	remaining binding	100%	Cc1nccc(COC(=O)N2C[C@@H]3[C@@H](CNC(=O)c4ccc5[nH]nnc5c4)[C@@H]3C2)n1
cell-free assay	23.5 nM	remaining signal	100%	Cc1ccc(C(=O)Nc2ccc(CN3CCN(C)CC3)c(C(F)(F)F)c2)cc1C#Cc1cnc2cccnn12
cell-free assay	20 µM	remaining signal	100%	Nc1ncnc2occ(-c3ccc(NC(=O)Nc4cc(C(F)(F)F)ccc4F)cc3)c12
binding, competition with immobilised ligand	1 µM	remaining binding	97%	O=C(O)[C@@H]1[C@@H](Cn2nnc3ccccc3c2=O)CC[C@H]1C(=O)c1ccc(OCCC2CCOCC2)cc1
enzyme activity, inhibitor, radiometric	1 µM	remaining activity	100%	Cc1cnc(NC2CCOCC2)nc1-n1cnc(C(=O)NC(CN)c2cc(F)cc(Cl)c2)c1 (stereo not drawn)
cell-free assay	0.5 µM	remaining signal	96.4%	O=C1Nc2ccc(Cl)cc2C1=Cc1cc(Cl)c(O)c(Cl)c1
enzyme activity, inhibitor	1 µM	inhibition	4%	CN1CC(Oc2cnc(C#N)cc2-c2ccn3nc(NC(=O)C4CC4)cc3c2)C1
enzyme activity, inhibitor, radiometric	1 µM	remaining activity	75%	CC(C)(C)c1nc(-c2cccc(NS(=O)(=O)c3c(F)cccc3F)c2F)c(-c2ccnc(N)n2)s1
enzyme activity, inhibitor	10 µM	remaining activity	78.7%	Cc1sc(C(=O)NC2COC2)cc1-n1cc(NC(=O)Nc2c(F)cccc2Cl)cn1
cell-free assay	0.5 µM	remaining signal	104%	CNC(=O)c1cc(Oc2ccc(NC(=O)Nc3ccc(Cl)c(C(F)(F)F)c3)cc2)ccn1
cell-free assay, competition with immobilised ligand	1 µM	remaining binding	100%	CCC(=O)N[C@@H]1CC[C@H](C(=O)N(C)c2ccc(-c3nc4ccccc4o3)cc2)C1
cell-free assay	0.5 µM	remaining signal	101%	C#Cc1cccc(Nc2ncnc3cc(OCCOC)c(OCCOC)cc23)c1
cell-free assay, competition with immobilised ligand	1 µM	remaining binding	100%	CCCCN(CCCC)C(=O)CN1C[C@H](c2cc(OC)c3c(c2)OCO3)[C@@H](C(=O)O)[C@@H]1CC(C)(C)CCC
enzyme activity, inhibitor	5 µM	remaining activity	107%	O=C(Nc1cnn(-c2csc(C(=O)NC3COC3)c2)c1)Nc1ccccc1Cl
cell-free assay	0.5 µM	remaining signal	112%	CCN(CC)CCNC(=O)c1c(C)[nH]c(/C=C2\C(=O)Nc3ccc(F)cc32)c1C
